Laboratory results: ChEMBL document CHEMBL1123928, “Inhibition of human sputum elastase by substituted 2-pyrones” (J Med Chem, 1987)
pKi: −log10 of the molar value. In brackets after ≈: the same amount, converted by molar mass.

Columns and labels:
pancreatic elastase = pancreatic elastase (Sus scrofa, UniProt P00772+P08419); assay: Solubility against porcine pancreatic elastase; assay type: ADME, protein assay; settings: pig
In short: (§1)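 Single-point screen run under the HSE assay conditions (0.1 M HEPES, 0.5 M NaCl, 14.8% Me2SO, pH 7.5, 37 °C). One inhibitor concentration near its solubility limit: 25, 10, 1000 or 200 μM depending on compound. One substrate concentration at 0.29 Km; porcine elastase Km 2600 μM. Each run at least twice; p-nitrophenol read at 400 nm.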

alpha-chymotrypsin [1] = assay: (§2) Solubility against bovine alpha-chymotrypsin; assay type: ADME, Bos taurus; settings: cattle; in short: as §1
[2] = target: T1, trypsin (Serine protease 1) (Bos taurus, UniProt P00760); assay: Solubility against bovine trypsin; assay type: ADME; settings: cattle; in short: as §1
T1 sequence (P00760 whole entry): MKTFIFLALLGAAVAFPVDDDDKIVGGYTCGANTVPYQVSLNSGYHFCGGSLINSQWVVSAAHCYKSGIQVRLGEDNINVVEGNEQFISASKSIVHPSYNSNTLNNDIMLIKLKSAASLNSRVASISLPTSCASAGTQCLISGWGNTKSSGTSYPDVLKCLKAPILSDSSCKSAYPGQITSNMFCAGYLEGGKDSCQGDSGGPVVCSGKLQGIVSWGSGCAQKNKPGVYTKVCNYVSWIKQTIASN

Neutrophil elastase = target: T2, Neutrophil elastase (Homo sapiens, UniProt P08246); assay: (§3) Evaluated for inhibition of the human sputum elastase (HSE)
T2 sequence (P08246 whole entry): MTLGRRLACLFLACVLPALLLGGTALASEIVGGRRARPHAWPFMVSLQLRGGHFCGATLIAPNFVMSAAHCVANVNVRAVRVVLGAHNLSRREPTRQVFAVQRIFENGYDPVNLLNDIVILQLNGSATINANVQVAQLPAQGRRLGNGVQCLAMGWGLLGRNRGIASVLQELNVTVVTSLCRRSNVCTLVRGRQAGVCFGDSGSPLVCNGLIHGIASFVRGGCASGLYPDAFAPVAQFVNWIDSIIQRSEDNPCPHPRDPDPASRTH
In short: (§4)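 HSE from sputum prepared in 50 mM NaOAc/0.45 M NaCl pH 5.5. Assay in 0.1 M HEPES, 0.5 M NaCl, 14.8% Me2SO, pH 7.5, 37 °C. Inhibitor at two or more concentrations (4–250 μM depending on compound). […] Ki from Hanes–Woolf plots with Dixon-type replots.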

[3] = Evaluated for uncompetitive inhibition of the human sputum elastase (HSE); in short: as §4
[4] = Evaluated for Non-competitive inhibition of the human sputum elastase (HSE); in short: as §4
[5] = as §3; assay type: functional; in short: as §4
alpha-chymotrypsin [6] = assay: as §2; assay type: ADME, organism-based, Bos taurus; settings: cattle; in short: as §1
[7] = Evaluated for inhibition of the human sputum elastase (HSE) at 1000 micro M; No activity

inhibitor concentration tested (near solubility limit) (pancreatic elastase) [µM]	inhibitor concentration tested (near solubility limit) (alpha-chymotrypsin [1]) [µM]	solubility [2] [µM]	pKi (Neutrophil elastase)	pKi [3]	pKi [4]	pKi [5]	solubility (alpha-chymotrypsin [6]) [µM]	Ki [7]	Compound
25	25	25 (≈ 8.41 µg/mL)	4.82	–	–	–	–	–	CCCCCCCC(=O)c1c(O)cc(CCCCCCC)oc1=O
200	200	200 (≈ 42.1 µg/mL)	2.96	–	–	–	–	–	CCCCCCCc1cc(O)cc(=O)o1
200	200	200 (≈ 50.5 µg/mL)	–	–	3.40	–	–	–	CCCCCCCC(=O)c1c(O)cc(C)oc1=O
200	200	200 (≈ 44.9 µg/mL)	–	–	2.70	–	–	–	CCCCCC(=O)c1c(O)cc(C)oc1=O
25	25	25 (≈ 9.11 µg/mL)	5.34	–	–	–	–	–	CCCCCCCCC(=O)c1c(O)cc(CCCCCCCC)oc1=O
200	200	200 (≈ 56.1 µg/mL)	–	–	3.60	–	–	–	CCCCCCCCCC(=O)c1c(O)cc(C)oc1=O
200	200	200 (≈ 44.9 µg/mL)	–	3.85	–	–	–	–	CCCCCCCc1cc(OC)cc(=O)o1
25	25	25 (≈ 9.81 µg/mL)	5.10	–	–	–	–	–	CCCCCCCCCC(=O)c1c(O)cc(CCCCCCCCC)oc1=O

Further lines, the molecule ahead of its results:

Compound	inhibitor concentration tested (near solubility limit) (pancreatic elastase) [µM]	inhibitor concentration tested (near solubility limit) (alpha-chymotrypsin [1]) [µM]	solubility [2] [µM]	pKi (Neutrophil elastase)	pKi [3]	pKi [4]	pKi [5]	solubility (alpha-chymotrypsin [6]) [µM]	Ki [7]
CCCCCCCCCc1cc(OC)cc(=O)o1	200	200	200 (≈ 50.5 µg/mL)	–	3.89	–	–	–	–
CCCCCCCCCCCc1cc(O)cc(=O)o1	200	200	200 (≈ 53.3 µg/mL)	–	–	–	4.08	–	–
CCCCCCCCCc1cc(O)cc(=O)o1	200	200	200 (≈ 47.7 µg/mL)	3.40	–	–	–	–	–
CCOC(=O)C(=O)/C=C1\C=C(OC)C=C(O)O1	200	200	200 (≈ 48 µg/mL)	3.92	–	–	–	–	–
CCCCCc1cc(O)cc(=O)o1	200	200	200 (≈ 36.4 µg/mL)	2.77	–	–	–	–	–
CCCCCCCCCCCC(=O)c1c(O)cc(CCCCCCCCCCC)oc1=O	10	–	10 (≈ 4.49 µg/mL)	–	–	–	–	10 (≈ 4.49 µg/mL)	–
CCCCCCCCCCCC(=O)c1c(O)cc(C)oc1=O	200	200	200 (≈ 61.7 µg/mL)	–	–	4.27	–	–	–
CCCCCC(=O)c1c(O)cc(CCCCC)oc1=O	25	25	25 (≈ 7.01 µg/mL)	–	–	4.17	–	–	–
CCCCCOC(=O)C(=O)/C=C1\C=C(OC)C=C(O)O1	200	200	200 (≈ 56.5 µg/mL)	3.39	–	–	–	–	–
CCCCOC(=O)C(=O)/C=C1\C=C(OC)C=C(O)O1	200	200	200 (≈ 53.7 µg/mL)	3.46	–	–	–	–	–
COC1=C/C(=C\C(=O)C(=O)O)OC(O)=C1	1000	1000	1000 (≈ 212 µg/mL)	–	–	–	–	–	No inhibitory activity
